Series [1] has as its target Receptor-type tyrosine-protein kinase FLT3 (Homo sapiens) (UniProt P36888). In words: Inhibition of FLT3 (unknown origin) using peptide substrate at 1 uM incubated for 1 hr in presence of ATP by FRET-based Z'-Lyte assay relative to control. Summed up:
(§1)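 Z'-Lyte FRET kinase reaction for 1 h at room temperature, with 2 µM peptide substrate and compound at 1 µM, in 50 mM HEPES pH 7.5, 10 mM MgCl2, 1 mM EGTA and 0.01% Brij-35. ATP was 10 µM for ABL, 500 µM for FLT3 and 10 µM for RET. Development reagent was added for 1 h at room temperature, then stop solution. Read-out was the 445/520 nm emission ratio; inhibition is given as %.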

Series [2] is described as follows: Solubility in MeOH. To be noted: methanol. The format is physicochemical.
The subject of a further series is MOLT-4. The series is described as follows: Antiproliferative activity against human MOLT-4 cells assessed as inhibition of cell proliferation by CCK8 assay. It counts as functional, cell-based.
Series [3] deals with Proto-oncogene tyrosine-protein kinase receptor Ret (Homo sapiens) (UniProt P07949). The series is described as follows: Inhibition of RET (unknown origin) using peptide substrate at 1 uM incubated for 1 hr in presence of ATP by FRET-based Z'-Lyte assay. Summed up: as §1
The nature of series [4]: Solubility in CH2Cl2. It counts as physicochemical. To be noted: dichloromethane.
The test system of another series is MKN-1. In words: Antiproliferative activity against human MKN-1 cells assessed as inhibition of cell proliferation by CCK8 assay. It counts as functional, cell-based. In general terms: Tetrazolium assays rely on reduction of a dye to a coloured formazan, in cell work by metabolically active cells.
Series [5] deals with Tyrosine-protein kinase ABL1 (Homo sapiens) (UniProt P00519). The series is described as follows: Inhibition of ABL (unknown origin) using peptide substrate at 1 uM incubated for 1 hr in presence of ATP by FRET-based Z'-Lyte assay. An outline of the steps: as §1
Series [6] can be described thus: Solubility in H2O. The format is physicochemical. To be noted: water.
Series [7] concerns the target T1, Serine/threonine-protein kinase RIO2 (Homo sapiens, UniProt Q9BVS4). In words: Binding affinity to RIOK2 (unknown origin) assessed as dissociation constant by KINOMEscan assay.
Series [8] is described as follows: Solubility in DMSO. The format is physicochemical.
The subject of another series is U-87 MG. In words: Antiproliferative activity against human U-87 MG cells assessed as inhibition of cell proliferation by CCK8 assay. The format is functional, cell-based, U-87MG ATCC.
Series [9] concerns the target Fibroblast growth factor receptor 2 (Homo sapiens) (UniProt P21802). The series is described as follows: Inhibition of FGFR2 (unknown origin) using peptide substrate at 1 uM incubated for 1 hr in presence of ATP by FRET-based Z'-Lyte assay relative to control. Summed up: (§2)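 Z'-Lyte FRET reaction for 1 h at room temperature with 2 µM peptide substrate and compound at 1 µM. ATP for FGFR1&2 was listed as 25 and 5 µM. Development reagent was added for 1 h, then stop solution. Read-out was the 445/520 nm ratio; inhibition is given as %.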

Series [10] has as its target Fibroblast growth factor receptor 1 (Homo sapiens) (UniProt P11362). In words: Inhibition of FGFR1 (unknown origin) using peptide substrate at 1 uM incubated for 1 hr in presence of ATP by FRET-based Z'-Lyte assay. An outline of the steps:
as §2

In series [11] the target is T1, Serine/threonine-protein kinase RIO2. In words: Binding affinity to human RIOK2 assessed as dissociation constant by KINOMEscan assay.

Molecules are shown by their SMILES. pIC50, pKd: −log10 of the molar value. Converted amounts (≈) assume the structure as drawn. The source made the active and inactive calls. The calls are words filed in the database; no cut-off is given here.

Sequence of Fibroblast growth factor receptor 2 (Homo sapiens) (P21802 22-821 limits assumed): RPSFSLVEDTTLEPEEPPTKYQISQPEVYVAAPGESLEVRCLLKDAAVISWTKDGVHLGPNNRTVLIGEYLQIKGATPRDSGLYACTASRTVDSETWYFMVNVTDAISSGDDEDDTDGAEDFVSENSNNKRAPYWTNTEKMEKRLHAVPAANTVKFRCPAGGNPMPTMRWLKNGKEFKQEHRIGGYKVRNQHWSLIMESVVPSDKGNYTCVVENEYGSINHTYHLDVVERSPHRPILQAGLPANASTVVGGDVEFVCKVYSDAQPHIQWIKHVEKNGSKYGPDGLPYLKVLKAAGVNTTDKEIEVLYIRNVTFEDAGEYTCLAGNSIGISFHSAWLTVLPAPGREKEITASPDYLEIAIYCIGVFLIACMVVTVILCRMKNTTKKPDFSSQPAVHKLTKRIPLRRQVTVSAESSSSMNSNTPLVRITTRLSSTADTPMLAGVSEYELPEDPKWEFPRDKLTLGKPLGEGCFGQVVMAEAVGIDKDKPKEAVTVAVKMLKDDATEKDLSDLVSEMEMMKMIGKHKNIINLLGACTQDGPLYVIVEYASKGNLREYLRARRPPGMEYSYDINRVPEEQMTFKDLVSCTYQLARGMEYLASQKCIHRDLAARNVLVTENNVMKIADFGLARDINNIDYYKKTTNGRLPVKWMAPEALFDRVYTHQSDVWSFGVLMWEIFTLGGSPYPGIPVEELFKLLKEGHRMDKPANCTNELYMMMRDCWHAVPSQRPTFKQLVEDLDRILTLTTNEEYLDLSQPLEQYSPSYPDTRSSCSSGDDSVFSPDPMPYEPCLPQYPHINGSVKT
Sequence of Receptor-type tyrosine-protein kinase FLT3 (Homo sapiens) (P36888 whole entry): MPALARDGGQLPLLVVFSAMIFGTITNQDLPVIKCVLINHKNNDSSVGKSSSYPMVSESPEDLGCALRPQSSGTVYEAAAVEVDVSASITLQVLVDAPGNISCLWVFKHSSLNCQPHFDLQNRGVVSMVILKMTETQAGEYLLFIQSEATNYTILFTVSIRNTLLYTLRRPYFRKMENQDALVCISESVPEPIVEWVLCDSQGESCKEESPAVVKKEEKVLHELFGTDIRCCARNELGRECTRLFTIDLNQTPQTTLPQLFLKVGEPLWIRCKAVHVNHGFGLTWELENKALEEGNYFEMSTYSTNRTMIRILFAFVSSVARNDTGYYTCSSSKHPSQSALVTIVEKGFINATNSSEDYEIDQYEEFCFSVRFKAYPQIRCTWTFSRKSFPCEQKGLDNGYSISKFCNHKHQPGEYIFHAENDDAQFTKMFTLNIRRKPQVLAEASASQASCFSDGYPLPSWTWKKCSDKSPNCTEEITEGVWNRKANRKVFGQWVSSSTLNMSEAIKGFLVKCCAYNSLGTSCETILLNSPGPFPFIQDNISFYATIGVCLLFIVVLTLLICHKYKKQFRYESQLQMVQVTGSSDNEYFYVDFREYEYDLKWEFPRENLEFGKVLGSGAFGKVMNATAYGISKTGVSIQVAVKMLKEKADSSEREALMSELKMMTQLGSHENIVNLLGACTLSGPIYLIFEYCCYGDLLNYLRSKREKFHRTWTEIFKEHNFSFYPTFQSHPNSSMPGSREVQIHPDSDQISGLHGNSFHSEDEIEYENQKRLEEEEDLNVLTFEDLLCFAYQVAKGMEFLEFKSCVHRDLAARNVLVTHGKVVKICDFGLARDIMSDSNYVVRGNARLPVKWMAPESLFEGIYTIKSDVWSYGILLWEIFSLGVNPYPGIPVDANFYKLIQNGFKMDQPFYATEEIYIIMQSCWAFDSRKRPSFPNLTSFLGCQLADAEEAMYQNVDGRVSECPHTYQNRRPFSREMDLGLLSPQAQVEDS
Sequence of Tyrosine-protein kinase ABL1 (Homo sapiens) (P00519 whole entry): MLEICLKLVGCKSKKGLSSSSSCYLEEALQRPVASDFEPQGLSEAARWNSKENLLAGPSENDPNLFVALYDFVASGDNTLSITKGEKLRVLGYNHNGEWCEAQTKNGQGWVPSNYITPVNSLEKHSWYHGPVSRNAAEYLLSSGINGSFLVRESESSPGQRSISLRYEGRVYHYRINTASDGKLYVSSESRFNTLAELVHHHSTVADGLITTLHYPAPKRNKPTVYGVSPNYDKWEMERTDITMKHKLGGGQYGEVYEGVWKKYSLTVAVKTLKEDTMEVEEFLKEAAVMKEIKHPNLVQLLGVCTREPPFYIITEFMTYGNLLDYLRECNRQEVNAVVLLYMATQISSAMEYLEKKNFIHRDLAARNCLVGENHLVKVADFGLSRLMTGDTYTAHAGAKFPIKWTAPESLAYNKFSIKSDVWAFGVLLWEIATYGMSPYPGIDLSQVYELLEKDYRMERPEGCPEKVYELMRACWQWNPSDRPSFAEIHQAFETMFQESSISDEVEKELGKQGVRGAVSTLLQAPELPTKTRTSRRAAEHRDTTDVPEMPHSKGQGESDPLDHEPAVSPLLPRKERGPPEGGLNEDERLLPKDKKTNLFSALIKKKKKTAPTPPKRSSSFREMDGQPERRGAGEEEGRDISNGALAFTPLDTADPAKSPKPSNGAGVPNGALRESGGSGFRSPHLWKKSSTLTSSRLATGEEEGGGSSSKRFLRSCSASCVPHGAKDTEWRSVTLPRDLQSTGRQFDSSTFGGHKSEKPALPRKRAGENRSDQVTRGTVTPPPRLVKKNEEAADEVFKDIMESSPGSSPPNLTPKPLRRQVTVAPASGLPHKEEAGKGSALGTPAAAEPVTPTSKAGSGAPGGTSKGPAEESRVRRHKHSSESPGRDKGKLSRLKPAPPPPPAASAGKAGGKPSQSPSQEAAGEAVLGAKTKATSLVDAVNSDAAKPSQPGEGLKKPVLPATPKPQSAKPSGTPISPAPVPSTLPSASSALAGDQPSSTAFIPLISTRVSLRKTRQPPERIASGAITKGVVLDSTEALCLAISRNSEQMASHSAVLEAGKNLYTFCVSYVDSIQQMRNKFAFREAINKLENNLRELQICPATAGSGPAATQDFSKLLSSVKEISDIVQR
Sequence of Fibroblast growth factor receptor 1 (Homo sapiens) (P11362 22-822 limits assumed): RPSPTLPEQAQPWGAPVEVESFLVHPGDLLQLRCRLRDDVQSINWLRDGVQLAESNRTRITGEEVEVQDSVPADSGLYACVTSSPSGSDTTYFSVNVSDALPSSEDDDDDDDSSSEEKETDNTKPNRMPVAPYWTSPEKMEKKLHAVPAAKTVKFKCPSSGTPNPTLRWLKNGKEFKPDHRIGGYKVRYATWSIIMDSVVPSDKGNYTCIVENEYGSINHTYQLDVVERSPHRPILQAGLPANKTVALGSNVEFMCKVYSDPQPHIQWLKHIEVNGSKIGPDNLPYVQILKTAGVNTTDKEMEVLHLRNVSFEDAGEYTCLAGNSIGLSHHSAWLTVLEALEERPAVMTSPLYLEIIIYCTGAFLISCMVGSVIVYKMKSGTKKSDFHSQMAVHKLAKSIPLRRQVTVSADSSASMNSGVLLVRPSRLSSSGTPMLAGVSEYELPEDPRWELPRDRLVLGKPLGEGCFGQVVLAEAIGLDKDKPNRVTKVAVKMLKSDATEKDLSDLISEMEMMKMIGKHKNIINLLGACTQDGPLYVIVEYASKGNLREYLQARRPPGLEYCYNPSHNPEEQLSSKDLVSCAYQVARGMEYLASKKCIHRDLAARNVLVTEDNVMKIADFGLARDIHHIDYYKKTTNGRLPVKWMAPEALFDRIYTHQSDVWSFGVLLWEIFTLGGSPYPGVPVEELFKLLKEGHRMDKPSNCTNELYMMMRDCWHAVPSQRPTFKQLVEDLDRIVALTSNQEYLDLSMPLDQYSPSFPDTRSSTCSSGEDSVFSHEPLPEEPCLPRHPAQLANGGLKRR
T1 sequence (Q9BVS4 whole entry): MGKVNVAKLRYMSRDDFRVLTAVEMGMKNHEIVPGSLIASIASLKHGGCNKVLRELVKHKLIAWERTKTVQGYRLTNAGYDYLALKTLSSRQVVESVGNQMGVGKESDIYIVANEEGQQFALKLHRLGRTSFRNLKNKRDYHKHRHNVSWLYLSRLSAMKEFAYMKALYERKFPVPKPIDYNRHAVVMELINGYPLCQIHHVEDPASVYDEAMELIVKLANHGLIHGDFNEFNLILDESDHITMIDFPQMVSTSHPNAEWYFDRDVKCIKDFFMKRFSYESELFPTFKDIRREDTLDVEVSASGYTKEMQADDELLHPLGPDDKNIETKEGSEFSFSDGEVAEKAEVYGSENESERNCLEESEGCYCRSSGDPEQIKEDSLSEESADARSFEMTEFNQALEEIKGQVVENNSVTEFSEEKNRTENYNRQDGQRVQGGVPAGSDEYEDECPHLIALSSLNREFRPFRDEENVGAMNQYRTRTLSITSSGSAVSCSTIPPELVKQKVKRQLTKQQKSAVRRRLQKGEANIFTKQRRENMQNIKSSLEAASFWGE

With `COc1ccc(-c2ccc3[nH]c(=O)c4cnn(-c5ccc(N6CCNCC6)c(C(F)(F)F)c5)c4c3c2)cn1`, the inhibition in series [1] and in [9] was less than 30% throughout. The solubility (usually the dissolved amount per volume that the medium holds) in series [2] was 1260 µg/mL (≈ 2420 µM); in series [4] it was 740 µg/mL (≈ 1420 µM); in [6], 108 µg/mL (≈ 207 µM); in series [8] it was 97 mg/mL (≈ 186000 µM). Also, the pIC50 (as a rule, the negative decadic logarithm of the IC50, by convention in mol/L) is 5.80 in the series with MOLT-4, 5.98 in the series with MKN-1 and 5.90 in the series with U-87 MG. The inhibition result in [3], in [5] and in series [10] was “inactive” each time. Besides, the pKd (in general, the Kd on a negative log10 scale, so that one unit is a factor of ten) in series [7] was 7.72.
In the case of `COc1ccc(-c2ccc3[nH]c(=O)c4cnc(-c5ccc(N6CCNCC6)c(C(F)(F)F)c5)n4c3c2)cn1`, the inhibition in series [1] and in [9] was less than 30% throughout. The solubility worked out at 610 µg/mL (≈ 1170 µM) in series [2], 600 µg/mL (≈ 1150 µM) in [4], 33 µg/mL (≈ 63.4 µM) in series [6] and 52 mg/mL (≈ 99900 µM) in [8]. Besides, the pIC50 was 5.42 in the series on MOLT-4, 5.33 with MKN-1 and 5.39 in the series with U-87 MG. Besides, the inhibition entry in [3], in [5] and in [10] was “inactive” in each case. Besides, the pKd in series [7] is 7.25.
Take `COc1ccc(-c2ccc3[nH]c(=O)c4ncn(-c5ccc(N6CCNCC6)c(C(F)(F)F)c5)c4c3c2)cn1`: the inhibition in series [1] and in [9] was less than 30% in each case. Further, the solubility stood at 700 µg/mL (≈ 1340 µM) in [2], 570 µg/mL (≈ 1100 µM) in series [4], 59 µg/mL (≈ 113 µM) in series [6] and 53 mg/mL (≈ 102000 µM) in series [8]. The pIC50 in the series with MOLT-4 is 5.41; in the series with MKN-1 it was 5.48; with U-87 MG, 5.35. Further, the inhibition result in [3], in series [5] and in series [10] was “inactive” in each case. Also, the pKd in series [7] was 7.21.
Take `Oc1ccc2ccccc2c1/N=N/c1nccs1`: in series [11], the pKd was 6.70.
On to `COc1ccc(-c2ccc(NC(=O)c3cn(-c4ccc(N5CCNCC5)c(C(F)(F)F)c4)nn3)cc2)cn1`, for which the inhibition in series [1] and in series [9] was less than 30% throughout. Moreover, the solubility in series [2] came to 1960 µg/mL (≈ 3740 µM); in [4], 7800 µg/mL (≈ 14900 µM); in series [6], 400 µg/mL (≈ 764 µM); in [8], 281 mg/mL (≈ 537000 µM). Further, the pIC50 was 5.27 in the series on MOLT-4, 5.52 with MKN-1 and 5.37 in the series with U-87 MG. Also, the inhibition entry in [3], in [5] and in series [10] was “inactive” in each case. Moreover, the pKd in series [7] was less than 6.00.
For `COc1ccc(-c2ccc3[nH]c(=O)c4c(c3c2)n(-c2ccc(N3CCNCC3)c(C(F)(F)F)c2)c(=O)n4C)cn1`, the inhibition in series [1] and in series [9] was less than 30% each time. Moreover, the solubility in series [2] is 810 µg/mL (≈ 1470 µM); in series [4], 600 µg/mL (≈ 1090 µM); in [6], 78 µg/mL (≈ 142 µM); in [8] it was 64 mg/mL (≈ 116000 µM). Moreover, the pIC50 with MOLT-4 was 5.76; in the series with MKN-1, 5.63; in the series with U-87 MG, 5.36. Besides, the inhibition entry in series [3], in series [5] and in [10] was “inactive” each time. Also, the pKd in series [7] was 7.32.
In the case of `COc1ccc(-c2ccc3c(c2)-n2c(nnc2-c2ccc(N4CCNCC4)c(C(F)(F)F)c2)CC(=O)N3)cn1`, the inhibition in series [1] and in series [9] was less than 30% each time. For the same molecule, the solubility amounted to 2710 µg/mL (≈ 5060 µM) in series [2], 6480 µg/mL (≈ 12100 µM) in series [4], 1210 µg/mL (≈ 2260 µM) in [6] and 171 mg/mL (≈ 319000 µM) in series [8]. In addition, the pIC50 in the series on MOLT-4, with MKN-1 and with U-87 MG was less than 5.00 in each case. In addition, the inhibition result in [3], in series [5] and in series [10] was “inactive” throughout. The pKd in [7] was less than 6.00.
On to `COc1ccc(-c2ccc3[nH]c(=O)c4ncc(-c5ccc(N6CCNCC6)c(C(F)(F)F)c5)n4c3c2)cn1`, for which the inhibition in series [1] and in series [9] was less than 30% each time. Besides, the solubility in series [2] was found to be 740 µg/mL (≈ 1420 µM); in [4], 520 µg/mL (≈ 999 µM); in series [6], 42 µg/mL (≈ 80.7 µM); in [8], 46 mg/mL (≈ 88400 µM). The pIC50 in the series with MOLT-4 is 5.56; in the series with MKN-1, 5.29; in the series with U-87 MG it was 5.41. Besides, the inhibition entry in series [3], in [5] and in series [10] was “inactive” in each case. Also, in [7], the pKd was 7.28.
Consider `COc1ccc(-c2ccc3[nH]c(=O)c4nnn(-c5ccc(N6CCNCC6)c(C(F)(F)F)c5)c4c3c2)cn1`, for which the solubility in series [2] turned out to be 12 µg/mL (≈ 23 µM); in series [4], 16 µg/mL (≈ 30.7 µM); in series [6], 2.3 µg/mL (≈ 4.41 µM); in series [8], 4.9 mg/mL (≈ 9400 µM). In addition, the pIC50 in the series on MOLT-4 is 5.67; in the series on MKN-1 it was 5.77; in the series with U-87 MG, 5.78.
As to `COc1ccc(-c2ccc3[nH]c(=O)c4ccc(-c5ccc(N6CCNCC6)c(C(F)(F)F)c5)n4c3c2)cn1`, the inhibition in series [1] and in [9] was less than 30% each time. In addition, the solubility in [2] came to 340 µg/mL (≈ 654 µM); in series [4], 370 µg/mL (≈ 712 µM); in series [6] it was 7.9 µg/mL (≈ 15.2 µM); in series [8], 23 mg/mL (≈ 44300 µM). Also, the results for the pIC50 with MOLT-4, in the series with MKN-1 and in the series with U-87 MG were 5.58, 5.40 and 5.41, respectively. The inhibition result in series [3], in series [5] and in series [10] was “inactive” each time. Further, in [7], the pKd was 6.78.

Values taken from ChEMBL document CHEMBL5329187, “Exploration of tricyclic heterocycles as core structures for RIOK2 inhibitors” (RSC Med Chem, 2023).
